Source: PubChem BioAssay (several laboratories)
Most compounds without a hit are left out; they make up all but 2.7% or so of the library.
ASAP1 GAP inh: inhibitors of human ASAP1 ArfGAP activity. AID 624377. inhibition, % at 16.5 µM. ASAP1-stimulated ARF1 GTP hydrolysis, GDP FP detection. actives 0.19% (n = 360,000); in the data active = inhibition above about 25%
Target sequence (Q9ULH1 325-724 limits assumed): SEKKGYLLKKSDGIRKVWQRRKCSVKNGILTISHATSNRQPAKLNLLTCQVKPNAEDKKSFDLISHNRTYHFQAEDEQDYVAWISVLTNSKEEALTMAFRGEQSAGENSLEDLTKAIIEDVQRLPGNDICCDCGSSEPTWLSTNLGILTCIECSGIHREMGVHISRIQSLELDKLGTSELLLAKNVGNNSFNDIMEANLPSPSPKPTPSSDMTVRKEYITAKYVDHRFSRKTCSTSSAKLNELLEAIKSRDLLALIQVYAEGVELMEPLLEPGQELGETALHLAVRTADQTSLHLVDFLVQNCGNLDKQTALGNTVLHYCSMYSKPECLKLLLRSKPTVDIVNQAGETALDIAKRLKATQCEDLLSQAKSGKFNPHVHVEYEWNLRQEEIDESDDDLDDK
ARFGAP1 inh: inhibits rat ARF GTPase activating protein 1 | Arfgap1-stimulated ARF1 GTP hydrolysis, GDP FP detection | inhibition, % at 16.5 µM | actives 0.26% (n = 360,000);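 active = inhibition above a per-plate limit, mean inhibition of low control wells plus 3 SD, cut at about 25% in these data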
Target sequence (Q62848 1-136 limits assumed): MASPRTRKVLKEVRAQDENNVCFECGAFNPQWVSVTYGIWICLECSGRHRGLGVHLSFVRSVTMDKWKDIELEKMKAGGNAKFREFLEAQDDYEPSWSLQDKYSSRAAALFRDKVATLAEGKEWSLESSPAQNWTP
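System: truncated rat Arfgap1 GAP domain / Benchmarks: high control wells lacking Arfgap1, low control full reaction with DMSO / Times: compound-enzyme preincubation 20 min, reaction 120 min, detection 60 min, 25 °C / Repeats: one replicate per compound / Also added: human ARF1(Δ1-17)-GTP substrate / Measured by: Tracer-displacement fluorescence polarization with EDTA stop, 620/688 nm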
sPLA2-III inh: Blocks human group III sPLA2 activity | inhibition, % at 12.2 µM | actives 0.56% (n = 370,000) | QFRET BODIPY PC-A2 liposome hydrolysis, fluorescence | Q9NZ20;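 active = inhibition above mean plus 3 SD of compounds lying within the high and low control bounds, cut at about 19% in these data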
Rev-erbA mod: modulates human Rev-erb alpha binding to DNA; AID 1259318; actives 0.79% (n = 370,000); activity, % at 10 µM; Rev-erbα–FITC-DNA binding, fluorescence polarization, 90 min;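 active = activity above about 14%, limit read from the data; passing the limit was not always enough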
MsrA act: bovine methionine sulfoxide reductase A activation; purified bovine MsrA, absorbance read-out; activation, % at 10.6 µM; actives 0.3% (n = 360,000); AID 602163; in the data active = activation above about 7.5%
MsrA inhibitor: inhibits bovine methionine sulfoxide reductase A | purified bovine MsrA, absorbance read-out | actives 0.75% (n = 360,000) | inhibition, % at 15.5 µM; in the data active = inhibition above about 4.5%
MsrA activ conf: bovine methionine sulfoxide reductase A activation confirmed | shares compounds with MsrA act | purified bovine MsrA, absorbance read-out | activation, % at 10.6 µM | actives 12% (n = 1,000) | AID 602270; in the data active = activation above about 4%;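 note: enzyme coupled to thioredoxin and thioredoxin reductase with NADPH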
Each line names hits and unclear results; the compound was inactive in the other large screens (follow-up assays come after a bar, where shown).

O=C(NCc1ccccc1)C1=C[C@H](c2ccc3c(c2)OCO3)C[C@H](OCc2ccc(CO)cc2)O1	none
COc1ccc2c3c([nH]c2c1)[C@]1(CCNC=O)Nc2ccccc2C1=NCC3	none (no result: ASAP1 GAP inh, ARFGAP1 inh, MsrA act, MsrA inhibitor)
O=C(COC(=O)c1ccc([N+](=O)[O-])s1)Nc1ccccc1	MsrA act 22.5 | MsrA activ conf 10.6
N#Cc1cccc(-c2nnc(SCc3ccccc3C#N)o2)c1	MsrA act 14.3 | MsrA activ conf inactive
CN(/N=C/c1c[nH]c2ccccc12)c1cnn(-c2ccc(F)c(Cl)c2)c(=O)c1Cl	none
CC(C)N(C#N)c1nc(N2CCOCC2)nc(N2CCOCC2)n1	MsrA act 17.3 | MsrA activ conf inactive
COc1ccc(C(=O)NCc2ccc(-c3nc4ccccc4s3)cc2)cc1	none
COc1ccc(Cc2nnc(NC(=O)Nc3ccccc3F)s2)cc1OC	MsrA act 11 | MsrA activ conf inactive
O=C(N/N=C/c1ccc(Br)s1)c1ccco1	none
Cc1ccc(NC(=O)CCC(=O)NNC(=O)NC23CC4CC(CC(C4)C2)C3)cc1C	MsrA act 9.0 | MsrA activ conf inactive
CC(C)CC1C(=O)N(Cc2cn(CC3CCCCC3)nn2)CCS(=O)(=O)N1Cc1ccc(-c2ccc(F)nc2)cc1 (centres undefined)	none
CCC(=O)Nc1ccc(NC(=O)CSc2nc3cc4c(cc3cc2C)CCC4)cc1	none
COc1ccc(C2CC(Cn3cc(C#N)c(=O)n(C)c3=O)ON2C)cc1 (centres undefined)	MsrA act 9.3 | MsrA activ conf inactive
CC(=O)Nc1nnc(Cc2ccccc2)s1	MsrA act 8.6 | MsrA activ conf inactive
Cn1c(N)c(S(=O)(=O)NCc2ccc(Cl)cc2)c(=O)n(C)c1=O	MsrA act 8.9 | MsrA activ conf inactive
COC(=O)C1CN(Cc2ccc(F)cc2)CCS(=O)(=O)N1Cc1cn(Cc2ccc(Cl)cc2)nn1 (centres undefined)	none (no result: ASAP1 GAP inh, ARFGAP1 inh, MsrA act, MsrA inhibitor)
O=C(COC(=O)c1ccc([N+](=O)[O-])s1)NC(c1ccccc1)c1ccccc1	MsrA act 17.4 | MsrA activ conf 6.0
COc1ccc(C2=Nn3c(nnc3-c3ccccc3)SC2)cc1OC	none
CC(C)(C)CNC(=O)c1ccc2c(c1)S(=O)(=O)c1cc(Cl)ccc1C2=O	none
Cc1ccc(S(=O)(=O)N2CCC(C(=O)NCCCOC(C)C)CC2)cc1	MsrA act 7.7 | MsrA activ conf inactive
CC(C)NC(=O)C1(C)CSCC(=O)N1C1CC1 (centres undefined)	none (no result: MsrA act)
COC(=O)C1CN(Cc2cn(CCC3OCCO3)nn2)CCS(=O)(=O)N1Cc1ccc(Cl)cc1 (centres undefined)	none (no result: ASAP1 GAP inh, ARFGAP1 inh, MsrA act, MsrA inhibitor)
Cc1c(Cl)cccc1Nc1n[nH]c(=S)s1	MsrA act 9.6 | MsrA activ conf inactive
CS(=O)(=O)c1ccc2nc(NC(=O)c3cccc(Cl)c3)sc2c1	none
COc1ccc(S(=O)(=O)N2CCOCC2)cc1NC(=O)COC(=O)c1ccc([N+](=O)[O-])s1	MsrA act 19.8 (no result: ASAP1 GAP inh, ARFGAP1 inh, sPLA2-III inh, Rev-erbA mod, MsrA inhibitor) | MsrA activ conf 10.7
Cc1ccc(S(=O)(=O)NC2c3cccc4cccc(c34)C2Sc2nncn2C)cc1 (centres undefined)	MsrA act 15 | MsrA activ conf inactive
CCCCCCCCN1C(=O)[C@@H](CC(=O)NCCC(C)C)C[C@@]2(C(=O)OC)C1=C[C@H](COCc1ccccc1)O[C@@H]2C	none (no result: ASAP1 GAP inh, ARFGAP1 inh, MsrA act, MsrA inhibitor)
COc1cccc(NC(=O)CN(C)C(=O)CCNC(=O)c2ccccc2Cl)c1	MsrA act 8.0 | MsrA activ conf inactive
S=c1[nH]nc(Nc2cccc3ccccc23)s1	MsrA act 8.8 | MsrA activ conf inactive
C=CCNC(=S)NNC(=O)c1cccc(Br)c1	none
O=C(COc1ccccc1)Nc1ccc([N+](=O)[O-])cc1	MsrA act 19.9 | MsrA activ conf inactive
COc1cccc(C(c2sc3ncnn3c2O)N2CC(C)OC(C)C2)c1 (centres undefined)	MsrA act 8.1 | MsrA activ conf inactive
C#CCNC(=O)C1=C[C@@H](c2ccc3c(c2)OCO3)C[C@@H](OCc2ccc(CO)cc2)O1	MsrA act 8.5 | MsrA activ conf inactive
CC(C)C[C@H]1COc2cccc(N3CCCC3)c2S(=O)(=O)N1C	none (no result: ASAP1 GAP inh, ARFGAP1 inh, MsrA act, MsrA inhibitor)
O=C1NCCNC1c1ccccc1 (centres undefined)	none
CC(C)(C)c1ccc(NC(=O)COC(=O)c2ccc([N+](=O)[O-])s2)cc1	MsrA act 10.4 | MsrA activ conf 4.3
CCCCCCc1cc2cc(S(=O)(=O)c3ccc(Cl)cc3)c(=O)oc2cc1O	none
CN(CCc1cnn(C)c1)Cc1nc(Cc2ccccc2)no1	MsrA act 10 | MsrA activ conf inactive
CSc1nnc2c3c4c(sc3c(=O)n(-c3ccccc3)n12)CC(C)(C)OC4	MsrA act 24 | MsrA activ conf inactive
CSc1ccccc1NC(=O)C1=CC(c2cccs2)=NS(=O)(=O)N1C	none
Nc1ccc(NC(=O)c2ccc(C(=O)Nc3ccc(N)cc3)cc2)cc1	none
Cc1ccc(NC(=O)C2CCCN(c3nnc(-n4cccc4)s3)C2)cc1C (centres undefined)	none (no result: ASAP1 GAP inh, ARFGAP1 inh, MsrA act, MsrA inhibitor)
CCOC(=O)C1=NOC(C(=O)NC2CCCC2)(C(=O)C2CC2)C1 (centres undefined)	none (no result: ASAP1 GAP inh, ARFGAP1 inh, MsrA act, MsrA inhibitor)
CC(=O)Nc1ccc(OCC(=O)NCCc2ccccc2)cc1	MsrA act 7.8 | MsrA activ conf inactive
O=C1CN(C(=O)c2ccc(Br)o2)C(c2ccccc2)c2cc(F)ccc2N1 (centres undefined)	MsrA act 12 | MsrA activ conf inactive
O=C(Nc1n[nH]c(=S)s1)c1ccco1	MsrA act 8.7 | MsrA activ conf inactive
CC1(Cc2ccc(OC(F)(F)F)cc2)C(=O)Nc2ccc(S(=O)(=O)NC3CCCCC3)cc21 (centres undefined)	MsrA act 20 | MsrA activ conf inactive
CCOC(=O)Cn1c(=O)c2c(nc3n2CCCCN3c2ccc(OCC)cc2)n(C)c1=O	MsrA act 8.0 | MsrA activ conf inactive
COC(=O)[C@]12C[C@H](CC(=O)N3CCCCC3)C(=O)N(CCc3ccc(OC)c(OC)c3)C1=C[C@H](COCc1ccccc1)O[C@@H]2C	none (no result: ASAP1 GAP inh, ARFGAP1 inh, MsrA act, MsrA inhibitor)
O=S(=O)(CC1NCc2ccccc21)NCc1ccc(F)cc1 (centres undefined)	none (no result: ASAP1 GAP inh, ARFGAP1 inh, MsrA act, MsrA inhibitor)
Cc1nnc(NC(=O)c2nc(S(=O)(=O)Cc3ccccc3)ncc2Cl)s1	MsrA act 11 | MsrA activ conf inactive
Fc1ccc(C(c2ccc(F)cc2)N2CCN(C/C=C/c3ccccc3)CC2)cc1	MsrA act 8.4 | MsrA activ conf inactive
